Assay results: ChEMBL document CHEMBL1944596, “7,8-dichloro-1-oxo-β-carbolines as a versatile scaffold for the development of potent and selective kinase inhibitors with unusual binding modes” (J Med Chem, 2012)

Key:
K562 = assay: Growth inhibition of human K562 cells after 48 hrs by WST-1 assay; format: functional, cell-based; settings: K562, 48 h
Outline: (§1)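 Compound (0–10 μM) added to the culture medium and incubated 48 h. Proliferation and viability read by WST-1 reagent. Survival expressed as percentage of control cultures and IC50 derived by curve fitting.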

MV4-11 = assay: Growth inhibition of human MV4-11 cells after 48 hrs by WST-1 assay; format: functional, cell-based; settings: MV4-11, 48 h; outline: as §1
[1] = Growth inhibition of human RS4:11 cells after 48 hrs by WST-1 assay; format: functional, cell-based; settings: RS4-11, 48 h; outline: as §1
[2] = Growth inhibition of human SEM cells after 48 hrs by WST-1 assay; format: functional, cell-based; outline: as §1
MOLM-13 = assay: Growth inhibition of human MOLM13 cells after 48 hrs by WST-1 assay; format: functional, cell-based; settings: MOLM-13, 48 h
Outline: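 Inhibitor at 0–10 μM added to the culture medium for 48 h. Proliferation and viability were read with WST-1 reagent. Survival was expressed as a percentage of control cultures, and IC50 was fitted from the concentration series.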

[3] = target: Serine/threonine-protein kinase pim-1 (Homo sapiens, UniProt P11309); assay: Binding affinity to PIM1 assessed as change in thermal denaturation at 10 uM by thermal stability shift assay
Chain of Serine/threonine-protein kinase pim-1 (P11309 whole entry, looked up): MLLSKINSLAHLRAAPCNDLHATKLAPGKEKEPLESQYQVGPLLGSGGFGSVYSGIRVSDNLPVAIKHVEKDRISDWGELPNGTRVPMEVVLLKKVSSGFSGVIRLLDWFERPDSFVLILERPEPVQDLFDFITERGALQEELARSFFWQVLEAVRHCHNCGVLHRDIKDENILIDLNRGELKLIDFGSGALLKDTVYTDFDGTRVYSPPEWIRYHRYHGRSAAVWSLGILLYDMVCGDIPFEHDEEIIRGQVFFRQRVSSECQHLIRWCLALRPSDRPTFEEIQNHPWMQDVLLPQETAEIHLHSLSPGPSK
Outline: (§2)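 Each compound was screened across a kinase panel by thermal stability shift assay. The read-out was the shift in protein melting temperature (ΔTm, in °C) relative to the unliganded kinase. A ΔTm of 4.0 °C served as the hit cutoff.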

[4] = target: Casein kinase II subunit alpha' (Homo sapiens) (UniProt P19784); assay: Binding affinity to CK2alpha2 assessed as change in thermal denaturation at 10 uM by thermal stability shift assay; outline: as §2
Chain of Casein kinase II subunit alpha' (Homo sapiens) (P19784 whole entry, looked up): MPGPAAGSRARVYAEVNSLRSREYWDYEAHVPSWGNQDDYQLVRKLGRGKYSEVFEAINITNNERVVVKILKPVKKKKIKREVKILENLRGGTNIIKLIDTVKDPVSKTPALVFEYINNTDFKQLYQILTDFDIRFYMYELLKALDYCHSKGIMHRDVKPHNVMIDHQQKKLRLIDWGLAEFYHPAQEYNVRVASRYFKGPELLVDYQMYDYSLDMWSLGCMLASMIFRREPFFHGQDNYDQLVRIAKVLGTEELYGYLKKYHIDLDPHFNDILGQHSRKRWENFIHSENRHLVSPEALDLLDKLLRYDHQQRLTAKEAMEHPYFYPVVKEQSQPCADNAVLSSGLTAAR

[5] = target: T1, Serine/threonine-protein kinase 17A (Homo sapiens) (UniProt Q9UEE5); assay: Binding affinity to DRAK1 assessed as change in thermal denaturation at 10 uM by thermal stability shift assay; outline: as §2
T1 sequence (whole entry): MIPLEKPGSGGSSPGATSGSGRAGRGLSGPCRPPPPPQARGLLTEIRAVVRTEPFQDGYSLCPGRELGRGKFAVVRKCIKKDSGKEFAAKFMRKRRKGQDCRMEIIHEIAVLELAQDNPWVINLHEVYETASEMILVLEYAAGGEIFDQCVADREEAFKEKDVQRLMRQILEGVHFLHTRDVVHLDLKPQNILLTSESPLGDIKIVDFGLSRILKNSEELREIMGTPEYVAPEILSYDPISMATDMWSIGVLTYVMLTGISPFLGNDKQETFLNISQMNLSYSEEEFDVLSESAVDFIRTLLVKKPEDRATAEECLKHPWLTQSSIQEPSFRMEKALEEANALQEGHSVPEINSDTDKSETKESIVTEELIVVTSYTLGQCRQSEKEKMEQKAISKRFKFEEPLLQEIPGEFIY

[6] = target: Death-associated protein kinase 3 (Homo sapiens) (UniProt O43293); assay: Binding affinity to N-terminus His6-tagged DAPK3 expressed in Escherichia coli BL21 (DE3) cells coexpressing pCOEX assessed as change in thermal denaturation at 10 uM by thermal stability shift assay
Chain of Death-associated protein kinase 3 (Homo sapiens) (O43293 whole entry, looked up): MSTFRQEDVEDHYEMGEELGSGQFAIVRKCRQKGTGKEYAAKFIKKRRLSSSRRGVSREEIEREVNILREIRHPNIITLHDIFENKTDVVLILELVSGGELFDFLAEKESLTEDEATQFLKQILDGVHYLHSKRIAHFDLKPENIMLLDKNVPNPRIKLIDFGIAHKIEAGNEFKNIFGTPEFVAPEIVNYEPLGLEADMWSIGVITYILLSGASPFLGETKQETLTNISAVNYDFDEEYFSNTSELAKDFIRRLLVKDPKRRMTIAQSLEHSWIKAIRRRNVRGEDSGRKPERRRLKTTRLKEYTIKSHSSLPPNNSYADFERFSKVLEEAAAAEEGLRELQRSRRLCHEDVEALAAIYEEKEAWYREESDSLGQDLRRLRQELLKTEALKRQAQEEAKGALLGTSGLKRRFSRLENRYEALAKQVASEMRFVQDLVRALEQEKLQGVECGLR
Outline: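 DAPK3 was expressed in E. coli grown in TB with kanamycin and chloramphenicol at 37 °C, cooled to 25 °C, and induced with 0.5 mM IPTG. Binding was read as thermal-shift ΔTm in °C.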

[7] = target: T2, Myosin light chain kinase family member 4 (Homo sapiens) (UniProt Q86YV6); assay: Binding affinity to SGK085 assessed as change in thermal denaturation at 10 uM by thermal stability shift assay; outline: as §2
T2 sequence (whole entry): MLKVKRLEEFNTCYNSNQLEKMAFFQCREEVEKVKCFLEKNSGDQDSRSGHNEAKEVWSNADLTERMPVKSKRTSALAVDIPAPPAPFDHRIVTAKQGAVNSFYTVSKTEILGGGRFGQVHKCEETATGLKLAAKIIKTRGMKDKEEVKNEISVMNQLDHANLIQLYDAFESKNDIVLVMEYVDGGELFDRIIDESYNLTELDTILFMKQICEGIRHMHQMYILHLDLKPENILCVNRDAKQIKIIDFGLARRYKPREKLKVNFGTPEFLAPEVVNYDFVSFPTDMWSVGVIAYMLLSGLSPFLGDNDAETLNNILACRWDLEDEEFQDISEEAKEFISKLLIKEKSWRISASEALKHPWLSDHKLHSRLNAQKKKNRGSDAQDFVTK

[8] = target: T3, Cyclin-G-associated kinase (Homo sapiens) (UniProt O14976); assay: Binding affinity to GAK assessed as change in thermal denaturation at 10 uM by thermal stability shift assay; outline: as §2
T3 sequence (whole entry): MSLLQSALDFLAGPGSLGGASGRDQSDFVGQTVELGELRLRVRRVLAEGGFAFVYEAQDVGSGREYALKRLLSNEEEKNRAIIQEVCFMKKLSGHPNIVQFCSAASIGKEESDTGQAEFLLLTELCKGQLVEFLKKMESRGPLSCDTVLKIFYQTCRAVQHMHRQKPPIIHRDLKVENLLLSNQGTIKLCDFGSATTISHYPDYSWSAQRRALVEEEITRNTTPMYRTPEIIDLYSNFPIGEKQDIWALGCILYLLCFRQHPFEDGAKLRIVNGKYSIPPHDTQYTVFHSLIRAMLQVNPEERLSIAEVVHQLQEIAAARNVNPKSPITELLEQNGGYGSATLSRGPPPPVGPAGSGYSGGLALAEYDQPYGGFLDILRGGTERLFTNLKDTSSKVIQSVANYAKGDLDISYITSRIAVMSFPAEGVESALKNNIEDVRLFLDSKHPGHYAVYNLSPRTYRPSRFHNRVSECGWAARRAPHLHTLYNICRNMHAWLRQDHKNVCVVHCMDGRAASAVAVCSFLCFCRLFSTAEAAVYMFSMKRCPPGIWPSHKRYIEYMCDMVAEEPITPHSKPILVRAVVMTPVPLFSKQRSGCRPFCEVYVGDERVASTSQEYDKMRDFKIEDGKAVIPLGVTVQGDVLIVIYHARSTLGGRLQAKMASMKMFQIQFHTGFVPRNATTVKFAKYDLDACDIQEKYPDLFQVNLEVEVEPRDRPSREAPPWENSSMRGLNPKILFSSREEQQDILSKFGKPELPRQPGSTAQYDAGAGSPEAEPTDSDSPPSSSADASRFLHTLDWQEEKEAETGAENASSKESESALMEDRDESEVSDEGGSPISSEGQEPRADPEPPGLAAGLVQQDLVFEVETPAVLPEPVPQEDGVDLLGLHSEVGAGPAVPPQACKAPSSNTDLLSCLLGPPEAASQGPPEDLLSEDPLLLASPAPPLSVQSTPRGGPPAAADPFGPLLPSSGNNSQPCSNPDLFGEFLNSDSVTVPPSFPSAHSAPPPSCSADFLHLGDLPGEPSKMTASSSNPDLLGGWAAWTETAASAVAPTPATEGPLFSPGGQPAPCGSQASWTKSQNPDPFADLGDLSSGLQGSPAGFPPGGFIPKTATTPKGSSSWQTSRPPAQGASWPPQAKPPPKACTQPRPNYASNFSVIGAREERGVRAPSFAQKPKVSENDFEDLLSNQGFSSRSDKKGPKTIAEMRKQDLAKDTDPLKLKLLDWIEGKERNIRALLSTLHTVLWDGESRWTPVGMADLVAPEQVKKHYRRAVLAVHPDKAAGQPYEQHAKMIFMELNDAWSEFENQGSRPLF

[9] = target: Dual specificity protein kinase CLK4 (Homo sapiens) (UniProt Q9HAZ1); assay: Binding affinity to CLK4 assessed as change in thermal denaturation at 10 uM by thermal stability shift assay; outline: as §2
Chain of Dual specificity protein kinase CLK4 (Homo sapiens) (Q9HAZ1 whole entry, looked up): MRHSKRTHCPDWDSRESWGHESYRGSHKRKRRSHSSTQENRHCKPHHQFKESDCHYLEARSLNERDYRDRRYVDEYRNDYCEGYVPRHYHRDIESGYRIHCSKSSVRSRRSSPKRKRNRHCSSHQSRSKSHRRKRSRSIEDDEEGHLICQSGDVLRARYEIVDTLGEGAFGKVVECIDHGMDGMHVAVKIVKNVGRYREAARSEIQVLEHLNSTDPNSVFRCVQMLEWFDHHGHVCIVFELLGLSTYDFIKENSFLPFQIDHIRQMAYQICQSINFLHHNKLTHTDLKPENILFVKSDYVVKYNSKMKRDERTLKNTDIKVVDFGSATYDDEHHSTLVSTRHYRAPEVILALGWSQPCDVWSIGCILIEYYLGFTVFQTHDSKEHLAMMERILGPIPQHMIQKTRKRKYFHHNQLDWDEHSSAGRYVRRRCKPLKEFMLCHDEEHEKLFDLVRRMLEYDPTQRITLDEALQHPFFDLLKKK

[10] = target: T4, Serine/threonine-protein kinase 17B (Homo sapiens) (UniProt O94768); assay: Binding affinity to DRAK2 assessed as change in thermal denaturation at 10 uM by thermal stability shift assay; outline: as §2
T4 sequence (whole entry): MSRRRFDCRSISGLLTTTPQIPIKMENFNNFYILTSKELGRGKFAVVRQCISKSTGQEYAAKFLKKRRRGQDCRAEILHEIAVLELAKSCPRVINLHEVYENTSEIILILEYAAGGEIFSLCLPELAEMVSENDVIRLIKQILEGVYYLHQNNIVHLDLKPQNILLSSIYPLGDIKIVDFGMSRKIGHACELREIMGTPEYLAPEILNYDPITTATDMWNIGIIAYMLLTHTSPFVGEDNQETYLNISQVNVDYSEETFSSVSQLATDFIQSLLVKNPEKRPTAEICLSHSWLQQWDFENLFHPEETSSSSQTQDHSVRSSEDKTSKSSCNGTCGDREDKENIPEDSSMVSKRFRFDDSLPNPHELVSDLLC

[11] = target: Dual specificity protein kinase CLK1 (Homo sapiens) (UniProt P49759); assay: Binding affinity to CLK1 assessed as change in thermal denaturation at 10 uM by thermal stability shift assay; outline: as §2
Chain of Dual specificity protein kinase CLK1 (Homo sapiens) (P49759 whole entry, looked up): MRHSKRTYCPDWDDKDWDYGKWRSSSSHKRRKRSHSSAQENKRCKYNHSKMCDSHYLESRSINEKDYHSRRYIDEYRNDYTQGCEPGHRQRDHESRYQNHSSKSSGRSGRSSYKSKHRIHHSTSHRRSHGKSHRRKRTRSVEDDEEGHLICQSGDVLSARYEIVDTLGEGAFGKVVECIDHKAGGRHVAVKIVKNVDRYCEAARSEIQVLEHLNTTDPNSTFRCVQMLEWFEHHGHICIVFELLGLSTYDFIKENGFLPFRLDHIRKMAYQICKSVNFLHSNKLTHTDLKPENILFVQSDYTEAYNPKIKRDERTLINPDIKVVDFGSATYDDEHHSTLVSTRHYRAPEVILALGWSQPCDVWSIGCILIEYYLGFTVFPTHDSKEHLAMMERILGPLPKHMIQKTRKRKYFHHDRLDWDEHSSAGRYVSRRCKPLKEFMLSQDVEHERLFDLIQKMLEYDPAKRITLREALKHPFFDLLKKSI

[12] = target: AP2-associated protein kinase 1 (Homo sapiens) (UniProt Q2M2I8); assay: Binding affinity to AAK1 assessed as change in thermal denaturation at 10 uM by thermal stability shift assay; outline: as §2
Chain of AP2-associated protein kinase 1 (Homo sapiens) (Q2M2I8 whole entry, looked up): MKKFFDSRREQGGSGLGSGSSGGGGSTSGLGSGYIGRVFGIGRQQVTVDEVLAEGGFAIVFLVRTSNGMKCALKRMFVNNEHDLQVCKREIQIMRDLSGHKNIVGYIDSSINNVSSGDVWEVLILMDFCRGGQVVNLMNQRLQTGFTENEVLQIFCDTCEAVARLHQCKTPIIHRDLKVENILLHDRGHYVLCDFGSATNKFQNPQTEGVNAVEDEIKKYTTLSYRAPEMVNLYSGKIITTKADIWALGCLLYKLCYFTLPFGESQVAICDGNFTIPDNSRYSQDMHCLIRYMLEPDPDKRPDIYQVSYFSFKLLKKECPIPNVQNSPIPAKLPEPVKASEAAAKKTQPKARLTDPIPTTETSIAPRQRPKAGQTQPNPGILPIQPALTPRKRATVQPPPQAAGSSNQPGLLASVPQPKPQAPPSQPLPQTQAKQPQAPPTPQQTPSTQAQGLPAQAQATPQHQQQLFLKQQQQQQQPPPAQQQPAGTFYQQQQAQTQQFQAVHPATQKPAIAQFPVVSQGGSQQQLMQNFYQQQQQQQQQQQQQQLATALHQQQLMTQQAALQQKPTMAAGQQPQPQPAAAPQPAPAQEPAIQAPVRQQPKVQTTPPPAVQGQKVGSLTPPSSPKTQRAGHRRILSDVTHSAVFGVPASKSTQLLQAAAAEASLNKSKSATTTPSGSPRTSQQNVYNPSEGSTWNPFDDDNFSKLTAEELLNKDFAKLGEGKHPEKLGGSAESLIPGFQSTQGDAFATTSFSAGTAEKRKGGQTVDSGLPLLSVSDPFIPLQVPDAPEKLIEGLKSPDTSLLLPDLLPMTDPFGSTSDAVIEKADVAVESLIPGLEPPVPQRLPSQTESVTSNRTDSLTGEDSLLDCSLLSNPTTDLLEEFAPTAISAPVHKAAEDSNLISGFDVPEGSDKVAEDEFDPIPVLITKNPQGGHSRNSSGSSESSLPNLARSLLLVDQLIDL

[13] = target: Serine/threonine-protein kinase pim-3 (Homo sapiens, UniProt Q86V86); assay: Binding affinity to PIM3 assessed as change in thermal denaturation at 10 uM by thermal stability shift assay; outline: as §2

**Q.** Which results are given for CC(=O)c1cccc(-c2cnc3ccc(NCC4CC4)nn23)c1?
**A.** IC50 (K562): 8 µM; IC50 (MV4-11): 0.4 µM; IC50 [1]: 8.8 µM; IC50 [2]: 6 µM; IC50 (MOLM-13): 0.3 µM

**Q.** For Cn1c2c(c3ccc(Cl)c(Cl)c31)C(C#N)C1(CCCCC1)NC2=O (racemic), which ΔTm [3] is on record?
**A.** The ΔTm was 4.7 °C.

**Q.** What about the ΔTm [4] of the same compound?
**A.** The ΔTm was 0.8 °C.

**Q.** And the ΔTm [5]?
**A.** Its ΔTm is 3 °C.

**Q.** What about the ΔTm [6] of the same compound?
**A.** Its ΔTm is 4.7 °C.

**Q.** And the ΔTm [7]?
**A.** The ΔTm was 0.5 °C.

**Q.** What about the ΔTm [8] of the same compound?
**A.** The ΔTm was 0.9 °C.

**Q.** And the ΔTm [9]?
**A.** The ΔTm was 1.1 °C.

**Q.** What about the ΔTm [10] of the same compound?
**A.** Its ΔTm is 2.9 °C.

**Q.** And the ΔTm [11]?
**A.** Its ΔTm is 4 °C.

**Q.** What about the ΔTm [12] of the same compound?
**A.** The ΔTm was 1.7 °C.

**Q.** What about the ΔTm [13] of the same compound?
**A.** The ΔTm was 4 °C.
